# In article PMC5731459 (Science translational medicine, 2017):
# “And” between values parts separate entries of the source, which are not always exact repeats. Equal values may be shown once. Read-outs that look alike come from different tables or passages of the source.
# Tests used:
# [1] = tested on: P. falciparum stage V gametocytes; assay: Male gamete formation; assay type: cell-based; conditions: Plasmodium falciparum, 24 h, read-out: potency, inhibition of exflagellation
# [2] = rats; cited from earlier work
# ATM (Q13315) = ATM (Q13315) (Homo sapiens, UniProt Q13315); assay: Chemoproteomic pull-down in K562 cell extract; assay type: binding
# Chain of ATM (Q13315) (Q13315 whole entry): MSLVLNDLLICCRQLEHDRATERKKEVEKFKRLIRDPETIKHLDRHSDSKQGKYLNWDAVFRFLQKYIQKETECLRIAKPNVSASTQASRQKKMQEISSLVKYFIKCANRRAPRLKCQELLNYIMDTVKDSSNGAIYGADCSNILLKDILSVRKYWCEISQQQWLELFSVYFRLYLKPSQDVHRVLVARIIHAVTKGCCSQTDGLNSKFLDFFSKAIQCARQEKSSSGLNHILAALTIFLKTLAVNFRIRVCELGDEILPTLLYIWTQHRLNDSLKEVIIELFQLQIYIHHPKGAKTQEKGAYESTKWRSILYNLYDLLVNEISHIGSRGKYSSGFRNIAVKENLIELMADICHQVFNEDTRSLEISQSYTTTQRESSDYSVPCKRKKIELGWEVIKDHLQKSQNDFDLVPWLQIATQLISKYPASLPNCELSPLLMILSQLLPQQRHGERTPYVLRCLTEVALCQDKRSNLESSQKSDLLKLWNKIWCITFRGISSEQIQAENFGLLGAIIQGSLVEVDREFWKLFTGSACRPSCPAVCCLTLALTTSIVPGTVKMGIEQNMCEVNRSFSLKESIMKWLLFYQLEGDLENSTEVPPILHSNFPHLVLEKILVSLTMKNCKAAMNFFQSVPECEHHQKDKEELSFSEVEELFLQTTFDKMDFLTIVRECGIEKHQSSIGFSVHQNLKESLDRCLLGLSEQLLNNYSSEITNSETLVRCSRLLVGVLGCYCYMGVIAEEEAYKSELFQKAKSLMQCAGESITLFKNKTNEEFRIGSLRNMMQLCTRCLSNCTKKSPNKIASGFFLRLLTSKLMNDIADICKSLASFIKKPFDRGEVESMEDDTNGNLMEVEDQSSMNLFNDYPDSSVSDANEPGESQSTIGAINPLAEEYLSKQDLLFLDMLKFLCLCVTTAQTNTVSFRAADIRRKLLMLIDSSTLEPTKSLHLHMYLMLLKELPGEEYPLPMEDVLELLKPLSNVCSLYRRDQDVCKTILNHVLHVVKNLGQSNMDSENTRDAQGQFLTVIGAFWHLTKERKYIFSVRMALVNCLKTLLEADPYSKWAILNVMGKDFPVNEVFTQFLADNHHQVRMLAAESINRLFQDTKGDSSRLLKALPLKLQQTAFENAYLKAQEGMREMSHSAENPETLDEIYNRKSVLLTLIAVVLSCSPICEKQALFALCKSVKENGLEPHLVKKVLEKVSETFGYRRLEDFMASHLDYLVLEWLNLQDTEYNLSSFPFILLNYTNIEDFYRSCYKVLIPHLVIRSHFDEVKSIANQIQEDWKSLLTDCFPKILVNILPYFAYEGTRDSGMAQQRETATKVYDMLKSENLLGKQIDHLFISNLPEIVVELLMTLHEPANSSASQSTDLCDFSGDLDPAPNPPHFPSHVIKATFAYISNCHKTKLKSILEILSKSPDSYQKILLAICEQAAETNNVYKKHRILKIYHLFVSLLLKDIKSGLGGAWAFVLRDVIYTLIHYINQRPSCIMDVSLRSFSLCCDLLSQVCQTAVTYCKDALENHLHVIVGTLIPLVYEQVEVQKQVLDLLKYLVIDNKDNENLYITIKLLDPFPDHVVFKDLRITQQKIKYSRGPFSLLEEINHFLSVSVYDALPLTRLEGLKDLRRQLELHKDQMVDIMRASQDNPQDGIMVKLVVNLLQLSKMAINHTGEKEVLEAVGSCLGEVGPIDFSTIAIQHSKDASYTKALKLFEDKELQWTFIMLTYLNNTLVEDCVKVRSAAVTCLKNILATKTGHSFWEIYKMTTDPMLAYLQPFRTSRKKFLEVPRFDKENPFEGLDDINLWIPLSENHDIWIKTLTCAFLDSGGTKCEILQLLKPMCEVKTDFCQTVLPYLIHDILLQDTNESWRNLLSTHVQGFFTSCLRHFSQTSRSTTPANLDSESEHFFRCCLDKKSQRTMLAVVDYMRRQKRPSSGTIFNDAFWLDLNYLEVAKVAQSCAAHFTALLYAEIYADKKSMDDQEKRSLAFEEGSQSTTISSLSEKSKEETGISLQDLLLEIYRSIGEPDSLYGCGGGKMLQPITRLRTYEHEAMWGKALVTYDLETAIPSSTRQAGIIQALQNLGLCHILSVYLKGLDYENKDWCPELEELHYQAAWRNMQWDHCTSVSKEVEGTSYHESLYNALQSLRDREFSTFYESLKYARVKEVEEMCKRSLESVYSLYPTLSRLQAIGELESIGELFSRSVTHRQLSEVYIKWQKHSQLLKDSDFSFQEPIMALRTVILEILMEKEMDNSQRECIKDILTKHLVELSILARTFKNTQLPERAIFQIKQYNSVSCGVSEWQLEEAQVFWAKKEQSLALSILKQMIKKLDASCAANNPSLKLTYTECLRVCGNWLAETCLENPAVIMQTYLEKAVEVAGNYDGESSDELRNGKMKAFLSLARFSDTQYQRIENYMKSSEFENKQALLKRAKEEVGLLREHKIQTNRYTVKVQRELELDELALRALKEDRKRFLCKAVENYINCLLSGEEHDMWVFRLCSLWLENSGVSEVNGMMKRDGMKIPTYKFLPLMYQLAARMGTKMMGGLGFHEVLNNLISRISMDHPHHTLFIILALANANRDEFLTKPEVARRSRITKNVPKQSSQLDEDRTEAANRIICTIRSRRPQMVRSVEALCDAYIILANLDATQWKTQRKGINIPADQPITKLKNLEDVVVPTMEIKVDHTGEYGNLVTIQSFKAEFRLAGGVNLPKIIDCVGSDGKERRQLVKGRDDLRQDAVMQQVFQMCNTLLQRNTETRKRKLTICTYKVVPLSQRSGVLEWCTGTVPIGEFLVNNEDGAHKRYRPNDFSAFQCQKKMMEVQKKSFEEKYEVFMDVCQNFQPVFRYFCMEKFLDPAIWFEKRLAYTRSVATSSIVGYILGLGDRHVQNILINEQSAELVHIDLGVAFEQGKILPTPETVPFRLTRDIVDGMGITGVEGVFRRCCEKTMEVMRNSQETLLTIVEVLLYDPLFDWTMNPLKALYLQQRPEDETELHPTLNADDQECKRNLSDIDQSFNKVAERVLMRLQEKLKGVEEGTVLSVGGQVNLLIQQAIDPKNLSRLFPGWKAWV
# Outline: (§1)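 They were incubated 1 h at 4°C with K562 extract (5 mg) preincubated with test compound or buffer. Eluates were alkylated, separated by SDS gel and quantified by isobaric mass tagging LC-MS/MS.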
# [3] = tested on: P. falciparum NF54 strain; assay: Erythrocytic IC50 speed and stage specificity assays; assay type: cell-based, Plasmodium falciparum
# PfPI4K [4] = target: T1, PfPI4K (Plasmodium falciparum, UniProt Q8I406); assay: Chemoproteomic competition binding, immobilized MMV666845 beads
# [5] = tested on: P. falciparum Dd2 parasites; assay: microbe, parasite or virus in culture; assay type: cell-based; conditions: Plasmodium falciparum
# P. falciparum = assay: PKPD; assay type: in vivo, Plasmodium falciparum
# Outline: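 A direct-effect composite Emax PKPD model was fitted to humanized SCID mouse P. falciparum efficacy data, allowing for change in kill rate at higher doses. Inputs were modeled blood concentrations from individual-mouse whole-blood PK after once-daily oral dosing for 4 days. The model gave MIC, EC50/EC90 for kill rate and predicted parasitemia after 4 days.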
# [6] = Allometric scaling to human pharmacokinetics and dose
# PfPI4K [7] = target: T1, PfPI4K; assay: Chemoproteomic competition binding, Kinobeads
# [8] = Plasma concentrations in the prophylactic monkey study; assay type: in vivo, Macaca mulatta; conditions: po, 20 mg/kg
# [9] = pH 6.5; cited from earlier work
# [10] = Protein binding and blood-to-plasma partitioning; assay type: in vitro ADME
# TNIK (Q9UKE5) = TNIK (Q9UKE5) (Homo sapiens, UniProt Q9UKE5); assay: Chemoproteomic pull-down in K562 cell extract; assay type: binding
# Chain of TNIK (Q9UKE5) (Q9UKE5 whole entry): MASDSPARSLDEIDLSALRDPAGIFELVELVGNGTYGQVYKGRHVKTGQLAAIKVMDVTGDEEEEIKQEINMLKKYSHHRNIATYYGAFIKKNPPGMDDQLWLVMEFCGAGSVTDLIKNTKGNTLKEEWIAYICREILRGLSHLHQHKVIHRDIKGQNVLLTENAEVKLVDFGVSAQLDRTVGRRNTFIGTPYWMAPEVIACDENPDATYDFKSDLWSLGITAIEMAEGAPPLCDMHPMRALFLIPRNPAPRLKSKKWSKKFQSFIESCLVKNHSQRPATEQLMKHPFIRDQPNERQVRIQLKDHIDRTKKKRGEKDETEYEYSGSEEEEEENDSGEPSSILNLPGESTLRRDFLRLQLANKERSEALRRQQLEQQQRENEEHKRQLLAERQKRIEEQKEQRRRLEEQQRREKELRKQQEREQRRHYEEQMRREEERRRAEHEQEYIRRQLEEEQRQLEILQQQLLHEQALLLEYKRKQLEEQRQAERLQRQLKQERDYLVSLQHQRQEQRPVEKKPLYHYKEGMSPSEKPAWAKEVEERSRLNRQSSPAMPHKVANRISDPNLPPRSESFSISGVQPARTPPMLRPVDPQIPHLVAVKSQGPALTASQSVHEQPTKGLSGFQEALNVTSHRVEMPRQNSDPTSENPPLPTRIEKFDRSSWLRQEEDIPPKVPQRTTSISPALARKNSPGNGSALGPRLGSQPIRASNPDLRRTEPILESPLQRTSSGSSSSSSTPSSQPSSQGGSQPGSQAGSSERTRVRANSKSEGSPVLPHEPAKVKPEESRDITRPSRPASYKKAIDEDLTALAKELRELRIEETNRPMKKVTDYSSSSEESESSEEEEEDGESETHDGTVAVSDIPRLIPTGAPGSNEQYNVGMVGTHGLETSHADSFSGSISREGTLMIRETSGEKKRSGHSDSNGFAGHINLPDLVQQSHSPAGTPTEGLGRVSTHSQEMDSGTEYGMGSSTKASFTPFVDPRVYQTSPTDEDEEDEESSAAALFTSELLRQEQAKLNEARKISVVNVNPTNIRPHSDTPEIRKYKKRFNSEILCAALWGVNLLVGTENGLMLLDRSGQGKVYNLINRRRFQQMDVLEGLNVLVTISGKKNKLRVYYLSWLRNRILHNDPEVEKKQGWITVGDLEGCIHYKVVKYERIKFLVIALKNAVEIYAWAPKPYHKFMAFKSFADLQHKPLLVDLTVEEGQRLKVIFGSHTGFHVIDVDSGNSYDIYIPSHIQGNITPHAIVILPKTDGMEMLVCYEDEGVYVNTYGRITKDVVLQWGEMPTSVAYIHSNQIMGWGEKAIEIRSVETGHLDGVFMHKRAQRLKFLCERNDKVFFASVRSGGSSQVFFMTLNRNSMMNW
# Outline: as §1
# PI4KB (Q9UBF8) = PI4KB (Q9UBF8) (Homo sapiens, UniProt Q9UBF8); assay: Chemoproteomic pull-down in K562 cell extract; assay type: binding
# Outline: as §1
# [11] = tested on: Dd2 multidrug-resistant parental line; assay: Cross-resistance test, parental line; assay type: cell-based; conditions: Plasmodium falciparum
# P. falciparum 3D7 strain = assay: In vitro parasite reduction ratio; assay type: cell-based, Plasmodium falciparum; conditions: 10× IC50
# P. cynomolgi = assay: Radical cure study in P. cynomolgi-infected rhesus macaques; conditions: 20 mg/kg oral daily for 5 days, Cmax 5697 ng/ml
# [12] = tested on: parasites bearing PfPI4K mutation H1484Y; assay: Cross-resistance test, transgenic PI4K-H1484Y line; assay type: cell-based; conditions: Plasmodium falciparum
# [13] = tested on: P. berghei-infected HepG2 liver cells; assay: P. berghei liver-stage phenotyping in HepG2 cells; assay type: cell-based, Plasmodium berghei; conditions: 460 nM, 2 to 8 hours after infection
# Outline: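 Extracellular sporozoites were washed off at 2 h, then cells were exposed to 460 nM test compound or DMSO vehicle. Cells were fixed 8 h after invasion, immunolabeled and imaged by confocal microscopy.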
# [14] = tested on: P. falciparum late-stage gametocytes (stages IV and V); assay: Gametocyte viability assay; assay type: cell-based; conditions: Plasmodium falciparum, read-out: IC50, gametocyte viability (pLDH)
# [15] = tested on: drug-sensitive 3D7 P. falciparum strain; assay: P. falciparum humanized SCID mouse efficacy model; assay type: in vivo, Plasmodium falciparum; conditions: once daily oral for four consecutive days
# Outline: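 Humanized SCID mice were infected with P. falciparum 3D7. From day 3 after infection, test compound was given orally once daily for 4 days, one mouse per dose level. Blood parasitemia was measured by flow cytometry and ED90 was read at day 7. Whole-blood drug levels were sampled 0–23 h after the first dose (LLOQ 1 ng/mL).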
# P. berghei [16] = assay: Mouse-to-mouse transmission model; assay type: in vivo, Plasmodium berghei; conditions: 2 mg/kg oral; compared to 6.1 days in control mice
# Outline: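 Female TO mice (6–8 weeks) were infected i.p. with P. berghei clone 507cl1. On day 9, after exflagellation was confirmed, each received one 2 mg/kg oral gavage dose; controls were atovaquone 0.3 mg/kg and sulfadiazine 8.4 mg/kg i.p. Mosquitoes fed, then at day 21 bit naive mice for 20 min. Smears on days 4–10 set patency. Duplicates were combined by generalized linear mixed model against no-drug control.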
# [17] = tested on: P. falciparum stage V gametocytes (oocysts in mosquito midgut); assay: Indirect standard membrane-feeding assay; assay type: cell-based; conditions: Plasmodium falciparum, 24 h, read-out: inhibition of oocyst formation (potency)
# [18] = tested on: P. falciparum early-stage (stages I to III) gametocytes expressing luciferase; assay: Gametocyte viability assay; assay type: cell-based, Plasmodium falciparum
# P. berghei [19] = assay: P. berghei mouse efficacy model; assay type: in vivo, Plasmodium berghei
# [20] = tested on: parasites bearing PfPI4K mutation S1320L; assay: Cross-resistance test, transgenic PI4K-S1320L line; assay type: cell-based; conditions: Plasmodium falciparum
# [21] = Plasma concentrations in the radical cure monkey study; assay type: in vivo, Macaca mulatta
# PI4KA (P42356) = PI4KA (P42356) (Homo sapiens, UniProt P42356); assay: Chemoproteomic pull-down in K562 cell extract; assay type: binding
# Outline: as §1
# [22] = tested on: P. cynomolgi liver-stage parasites; assay: P. cynomolgi liver-stage assay, IC99; assay type: cell-based, Plasmodium cynomolgi
# [23] = tested on: P. falciparum late-stage (stages IV and V) gametocytes expressing luciferase; assay: Gametocyte viability assay; assay type: cell-based, Plasmodium falciparum
# in vivo = conditions: male (mice, rats), female (monkeys, dogs), Swiss outbred (mice), Sprague Dawley (rats), beagle (dogs), mouse, rat, dog, cynomolgus monkey, iv
# [24] = tested on: P. falciparum stage V gametocytes (oocysts in mosquito midgut); assay: Direct standard membrane-feeding assay; assay type: cell-based; conditions: Plasmodium falciparum, read-out: inhibition of the formation of oocysts
# [25] = tested on: P. falciparum (NF54 drug-sensitive strain); assay: [3H]-hypoxanthine incorporation assay, asexual blood-stage parasites; assay type: cell-based; conditions: Plasmodium falciparum, NF54, 72 h
# [26] = Plasmodium falciparum, read-out: IC50, gametocyte viability (luciferase)
structure (smiles),measurement,setting,value
CS(=O)(=O)c1ccc(-c2cnc(N)c(-c3ccc(C(F)(F)F)nc3)c2)cc1 [MMV390048],IC50,[1],90 nM
same,absorption,[2],well absorbed
same,binding affinity,ATM (Q13315),low binding affinity
same,blood-stage specificity profile,[3],highest activity against the young schizont stage
same,Kd,PfPI4K [4],300 nM
same,effect of excess free compound on capture of P. falciparum PI4K by the beads,PfPI4K [4]; excess compound (10 µM for MMV390048),competitively inhibited
same,IC50,[5]; DD2,16 nM
same,IC50,"[5]; DD2, read-out: IC50 of resistant clones",70 to 90 nM
same,parasitemia at the end of 4 days,P. falciparum; dose of 1 mg/kg (highest predicted kill rate),< 0.01%
same,MIC to inhibit growth,P. falciparum; modeled blood concentration,0.071 µg/mL
same,predicted elimination half-life in humans,[6],about 90 hours
same,predicted plasma clearance in humans,[6],0.02 liter/hour per kg
same,predicted volume of distribution in humans,[6],2.8 L/kg
same,Kd,PfPI4K [7],100 nM
same,Cmax,[8],1980 ng/mL
same,half-life,[8],~30 h
same,kinetic solubility,[9],not optimal
same,serum albumin (AlbuMAX) binding,[10],54%
same,fraction unbound,"[10]; plasma, protein binding, used for MIC correction",0.139
same,binding affinity,TNIK (Q9UKE5),low binding affinity
same,binding,PI4KB (Q9UBF8),did not observe any binding
same,IC50,[11],22.7 nM
same,lag phase,P. falciparum 3D7 strain,24 h
same,observed toxicity,P. cynomolgi,without any observed toxicity
same,IC50,[12],62.8 nM
same,localization of parasitophorous vacuole membrane protein UIS4,[13],mislocalization
same,IC50,[14],285 nM
same,ED90 at day 7,[15],0.57 mg/kg
same,Prepatency (±SEM),P. berghei [16],6.8 days (±0.28)
same,IC50,[17],111 nM
same,IC50,[18]; [26],214 nM
same,clearance rate (slope),"[18]; stage I to III, at IC50 concentration over 3 days",−6.09
same,ED50,"P. berghei [19]; Plasmodium berghei, in Mus musculus, po, 72 h",0.57 mg/kg
same,ED90,"P. berghei [19]; four oral administrations (4, 24, 48, 72 hours after infection), measured at 96 hours",1.1 mg/kg
same,in vivo parasite clearance rate,P. berghei [19]; single oral dose 100 mg/kg,intermediate
same,IC50,[20],57.7 nM
same,time plasma concentration above liver-stage IC99,[21]; 20 mg/kg oral daily for 5 days,15.8 days
same,Cmax,"[21]; monkey, plasma, po, 20 mg/kg",5700 ng/mL
same,time plasma concentration above blood-stage MIC,"[21]; rhesus macaque (Macaca mulatta), in vivo",20 days
same,binding,PI4KA (P42356),did not observe any binding
same,liver-stage IC99 (in vitro),[22],90 nM
same,in vivo IC99 (estimated),[22]; in vitro IC99 corrected for AlbuMAX binding and plasma protein binding,353 ± 32 nM and 138 ± 13 ng/ml
same,late-stage gametocytes killed faster than early-stage,[23],2.5 times
same,IC50,[23]; [26],140 nM
same,rate of onset of action,[23]; luciferase-expressing gametocytes,24 h
same,clearance rate (slope),"[23]; stage IV and V, at IC50 concentration over 3 days",−15.49
same,Vd,in vivo,1.3 to 3 L/kg
same,clearance,in vivo,0.6 to 6.5 mL/min/kg
same,inhibition at 1000 µM,[24],< 25%
same,IC90,[25],40 nM
"CCc1nc(N)nc(N)c1-c1ccc(Cl)cc1 [pyrimethamine, reference compound]",IC50 fold higher at 24-hour compared to 72-hour time point,[3]; unsynchronized culture,7.8 fold
"C[C@H]1[C@@H](O)O[C@@H]2O[C@@]3(C)CC[C@H]4[C@H](C)CC[C@@H]1[C@@]24OO3 [dihydroartemisinin, reference compound]",IC50,[14],12 nM
